ChEMBL document CHEMBL3259637, “Synthesis and antiproliferative effect of novel 4-thiazolidinone-, pyridine- and piperazine-based conjugates on human leukemic cells” (Eur J Med Chem, 2014)
Active and inactive are the calls of the source. The calls are words filed in the database; no cut-off is given here.

Key:
Jurkat = experiment: Antiproliferative activity against human Jurkat cells after 48 to 72 hrs by trypan blue dye exclusion assay and MTT assay; type: functional, cell-based
[1] = Antiproliferative activity against human NALM6 cells after 48 to 72 hrs by trypan blue dye exclusion assay and MTT assay; type: functional, cell-based; conditions: NALM-6
K562 = experiment: Antiproliferative activity against human K562 cells after 48 to 72 hrs by trypan blue dye exclusion assay and MTT assay; type: functional, cell-based
[2] = Cell cycle arrest in human NALM6 cells assessed as accumulation at subG1 phase at 20 uM after 48 hrs by propidium iodide staining based flow cytometry; type: functional; conditions: NALM-6
In short: (§1)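 Nalm6 cells (about 0.75 × 10⁵ cells/ml) were treated at 5, 10 and 20 µM for 48 h, with a DMSO vehicle control. Cells were PBS-washed, treated with RNase (50 µg/ml), stained with propidium iodide and analysed by flow cytometry (488 nm excitation, 560/670 emission). At least 10,000 cells per sample; subG1, G1, S and G2/M fractions scored. Two independent experiments.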

[3] = Cell cycle arrest in human NALM6 cells assessed as accumulation at G2/M phase at 20 uM after 48 hrs by propidium iodide staining based flow cytometry; type: functional; conditions: NALM-6; in short: as §1
[4] = Cell cycle arrest in human NALM6 cells assessed as change in cell cycle distribution at 5 to 10 uM after 48 hrs by propidium iodide staining based flow cytometry; type: functional; conditions: NALM-6; in short: as §1
[5] = Cell cycle arrest in human NALM6 cells assessed as change in cell cycle distribution after 48 hrs by propidium iodide staining based flow cytometry; type: functional; conditions: NALM-6; in short: as §1
NALM-6 = experiment: Induction of cell death in human NALM6 cells assessed as mitochondrial membrane potential depolarization after 48 hrs by JC1 staining based flow cytometry; type: functional
In short: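 Nalm6 cells were exposed to 5, 10 and 20 µM for 48 h, then loaded with JC-1 (0.5 µM) at 37°C for 30 min and PBS-washed. Flow cytometry used 488 nm excitation, reading emission at 530/630 and 580/610 nm on 10,000 cells. The ratio of red to green fluorescent cells was reported. 2,4-DNP was the positive control and DMSO the vehicle control.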

| Structure (SMILES) | IC50 (Jurkat) [µM] | IC50 [1] [µM] | IC50 (K562) [µM] | Activity [2] | Activity [3] | Activity [4] | Activity [5] | Activity (NALM-6) |
| --- | --- | --- | --- | --- | --- | --- | --- | --- |
| COC(=O)c1ccc(C2SCC(=O)N2c2ccc(N3CCN(S(=O)(=O)c4c(C)cc(C)cc4C)CC3)cn2)c(OC)c1 (stereo not given) | > 100 | > 100 | 53.5 |  |  |  |  |  |
| COC(=O)c1ccc(C2SCC(=O)N2c2ccc(N3CCN(S(=O)(=O)c4ccc([N+](=O)[O-])cc4)CC3)cn2)c(OC)c1 (stereo not given) | 54 | > 100 | 65.2 |  |  |  |  |  |
| COC(=O)c1ccc(C2SCC(=O)N2c2ccc(N3CCN(Cc4ccc(Cl)c(Cl)c4)CC3)cn2)c(OC)c1 (stereo not given) | 61 | > 100 | > 100 |  |  |  |  |  |
| COC(=O)c1ccc(C2SCC(=O)N2c2ccc(N3CCNCC3)cn2)c(OC)c1 (stereo not given) | 19.3 | 9.71 | 15.2 | Active | Active | Active | Dose-dependent effect | Dose-dependent effect |
| COC(=O)c1ccc(C2SCC(=O)N2c2ccc(N3CCN(S(=O)(=O)c4cc(Cl)ccc4Cl)CC3)cn2)c(OC)c1 (stereo not given) | > 100 | 27.4 | > 100 |  |  |  |  |  |
| COC(=O)c1ccc(C2SCC(=O)N2c2ccc(N3CCN(Cc4cccc([N+](=O)[O-])c4)CC3)cn2)c(OC)c1 (stereo not given) | 37.4 | > 100 | 68.7 |  |  |  |  |  |
| COC(=O)c1ccc(C2SCC(=O)N2c2ccc(N3CCN(S(=O)(=O)c4ccccc4)CC3)cn2)c(OC)c1 (stereo not given) | 52.9 | 48.4 | 65.6 |  |  |  |  |  |
| COC(=O)c1ccc(C2SCC(=O)N2c2ccc(N3CCN(Cc4cc(OC)c(OC)c(OC)c4)CC3)cn2)c(OC)c1 (stereo not given) | 41 | > 100 | > 100 |  |  |  |  |  |
| COC(=O)c1ccc(C2SCC(=O)N2c2ccc(N3CCN(S(=O)(=O)c4ccc(F)cc4)CC3)cn2)c(OC)c1 (stereo not given) | 78.3 | > 100 | > 100 |  |  |  |  |  |
| COC(=O)c1ccc(C2SCC(=O)N2c2ccc(N3CCN(Cc4cccc(C)c4)CC3)cn2)c(OC)c1 (stereo not given) | > 100 | 27.3 | > 100 |  |  |  |  |  |
| COC(=O)c1ccc(C2SCC(=O)N2c2ccc(N3CCN(S(=O)(=O)c4ccc(OC)cc4)CC3)cn2)c(OC)c1 (stereo not given) | 45.2 | 29.4 | 54.5 |  |  |  |  |  |
| CC(=O)O[C@H]1C(=O)[C@@]2(C)[C@H]([C@H](OC(=O)c3ccccc3)[C@]3(O)C[C@H](OC(=O)[C@H](O)[C@@H](NC(=O)c4ccccc4)c4ccccc4)C(C)=C1C3(C)C)[C@]1(OC(C)=O)CO[C@@H]1C[C@@H]2O [PACLITAXEL] | 0.0045 | 0.0041 |  |  |  |  |  |  |
